Data: ChEMBL document CHEMBL1146216, “Synthesis and biological activity of a gemcitabine phosphoramidate prodrug” (J Med Chem, 2007)

Columns and labels:
[1] = Ratio of growth inhibition of H292 cells by drug to 2'-2'-difluorodeoxycytidine; type: functional, Homo sapiens
SK-MEL-5 = assay: Growth inhibition of SK-MEL-5 cells; type: functional; conditions: Homo sapiens
SW1573 [2] = assay: Growth inhibition of SW1573 cells by SRB assay in presence of dipyridamole; type: functional, cell-based; conditions: Homo sapiens
Method in brief: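 SW1573 cells cultured in DMEM, 10% FCS, 20 mM HEPES, 37 °C, 5% CO2. Plated at 5000 cells/well and given graded drug concentrations with the nucleoside transport inhibitor dipyridamole at 1 µM final, for 72 h. SRB read-out at OD 540 or 492 nm. Growth is expressed relative to time-zero and untreated wells.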

DU-145 = assay: Growth inhibition in DU145 cells; type: functional; conditions: Homo sapiens
CCRF-CEM [3] = assay: Growth inhibition of CEM cells by MTT assay in presence of dipyridamole; conditions: Homo sapiens
MOLT-4 = assay: Growth inhibition of MOLT4 cells; type: functional; conditions: Homo sapiens
EKVX = assay: Growth inhibition in EKVX cells; type: functional; conditions: Homo sapiens
NCI-H460 [4] = assay: Growth inhibition of NCI-H460 cells; type: functional; conditions: Homo sapiens
MDA-MB-435 = assay: Growth inhibition of MDA-MB-435 cells; type: functional; conditions: Homo sapiens
LOX IMVI = assay: Growth inhibition of LOX IMVI cells; type: functional; conditions: Homo sapiens
CCRF-CEM [5] = assay: Growth inhibition of CEM cells by MTT assay; conditions: Homo sapiens
HOP-92 = assay: Growth inhibition in HOP92 cells; type: functional; conditions: Homo sapiens
HCT-116 = assay: Growth inhibition in HCT116 cells; type: functional; conditions: Homo sapiens
A549 [6] = assay: Growth inhibition of A549 cells by SRB assay in presence of dipyridamole; type: functional, cell-based; conditions: Homo sapiens
Method in brief: (§1)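 SRB growth assay run with the nucleoside transport inhibitor dipyridamole at 1 µM final. Cells were seeded at 5000/well and exposed to a range of drug concentrations for 72 h at 37 °C, 5% CO2. Media: DMEM for A2780 and the dCK-deficient AG6000; RPMI for A549, H292 and H460; each with 10% FCS and 20 mM HEPES. Relative growth was calculated against ODzero and untreated controls.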

NCI-H23 = assay: Growth inhibition of NCI-H23 cells; type: functional; conditions: Homo sapiens
ACHN = assay: Growth inhibition in ACHN cells; type: functional; conditions: Homo sapiens
IGROV-1 = assay: Growth inhibition in IGROV1 cells; type: functional; conditions: Homo sapiens
786-0 = assay: Growth inhibition in 786-0 cells; type: functional; conditions: Homo sapiens
SW-620 = assay: Growth inhibition of SW620 cells; type: functional; conditions: Homo sapiens
NCI-H460 [7] = assay: Growth inhibition of H460 cells by SRB assay; type: functional, cell-based; conditions: Homo sapiens
Method in brief: (§2)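 Cells seeded at 5000/well and exposed to a range of drug concentrations for 72 h at 37 °C, 5% CO2, then read by SRB. A2780 and its dCK-deficient variant AG6000 were grown in DMEM; A549, H292 and H460 in RPMI; both media had 10% FCS and 20 mM HEPES. OD was read at 540 or 492 nm. Relative growth = (ODtreated − ODzero)/(ODcontrol − ODzero) × 100%, with ODzero taken at drug addition.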

NCI-H460 [8] = assay: Growth inhibition of H460 cells by SRB assay in presence of dipyridamole; type: functional, cell-based; conditions: Homo sapiens; method in brief: as §1
A549 [9] = assay: Ratio of growth inhibition of A549 cells by drug to 2'-2'-difluorodeoxycytidine; type: functional, Homo sapiens
M14 = assay: Growth inhibition of M14 cells; type: functional; conditions: Homo sapiens
SF-268 = assay: Growth inhibition of SF268 cells; type: functional; conditions: Homo sapiens
[10] = Growth inhibition of H292 cells by SRB assay in presence of dipyridamole; type: functional, cell-based; conditions: Homo sapiens, NCI-H292; method in brief: as §1
NCI-H226 = assay: Growth inhibition of NCI-H226 cells; type: functional; conditions: Homo sapiens
TK-10 = assay: Growth inhibition of TK10 cells; type: functional; conditions: Homo sapiens
A2780 [11] = assay: Ratio of growth inhibition of A2780 cells by drug to 2'-2'-difluorodeoxycytidine; type: functional, Homo sapiens
NCI-H322M = assay: Growth inhibition of NCI-H322M cells; type: functional; conditions: Homo sapiens
SNB-19 = assay: Growth inhibition of SNB19 cells; type: functional; conditions: Homo sapiens
HCT-15 = assay: Growth inhibition in HCT15 cells; type: functional; conditions: Homo sapiens
CAKI-1 = assay: Growth inhibition in CAKI1 cells; type: functional; conditions: Homo sapiens
K562 = assay: Growth inhibition of K562 cells; type: functional; conditions: Homo sapiens
[12] = Growth inhibition of AG6000 cells by SRB assay in presence of dipyridamole; type: functional, cell-based; conditions: Homo sapiens; method in brief: as §1
OVCAR-5 = assay: Growth inhibition of OVCAR5 cells; type: functional; conditions: Homo sapiens
SN12C = assay: Growth inhibition of SN12C cells; type: functional; conditions: Homo sapiens
A498 = assay: Growth inhibition in A498 cells; type: functional; conditions: Homo sapiens
CCRF-CEM [13] = assay: Ratio of growth inhibition of dCK deficient CEM cells by drug to 2'-2'-difluorodeoxycytidine; type: functional, Homo sapiens
CCRF-CEM [14] = assay: Growth inhibition of dCK deficient CEM cells by MTT assay in presence of dipyridamole; conditions: Homo sapiens
A549 [15] = assay: Growth inhibition in A549 cells; type: functional; conditions: Homo sapiens
KM12 = assay: Growth inhibition of KM12 cells; type: functional; conditions: Homo sapiens
CCRF-CEM [16] = assay: Ratio of growth inhibition of CEM cells by drug to 2'-2'-difluorodeoxycytidine; type: functional, Homo sapiens
COLO 205 = assay: Growth inhibition in COLO 205 cells; type: functional; conditions: Homo sapiens
U-251 = assay: Growth inhibition of U251 cells; type: functional; conditions: Homo sapiens
SK-MEL-28 = assay: Growth inhibition of SK-MEL-28 cells; type: functional; conditions: Homo sapiens
A549 [17] = assay: Growth inhibition of A549 cells by SRB assay; type: functional, cell-based; conditions: Homo sapiens; method in brief: as §2
SNB-75 = assay: Growth inhibition of SNB75 cells; type: functional; conditions: Homo sapiens
SF-295 = assay: Growth inhibition of SF295 cells; type: functional; conditions: Homo sapiens
[18] = Growth inhibition in HS 578T cells; type: functional; conditions: Homo sapiens
UO-31 = assay: Growth inhibition of UO31 cells; type: functional; conditions: Homo sapiens
SF-539 = assay: Growth inhibition of SF539 cells; type: functional; conditions: Homo sapiens
UACC-257 = assay: Growth inhibition of UACC257 cells; type: functional; conditions: Homo sapiens
[19] = Ratio of growth inhibition of AG6000 cells by drug to 2'-2'-difluorodeoxycytidine; type: functional, Homo sapiens
OVCAR-8 = assay: Growth inhibition of OVCAR8 cells; type: functional; conditions: Homo sapiens
NCI/ADR-RES = assay: Growth inhibition of NCI/ADR-RES cells; type: functional; conditions: Homo sapiens
UACC-62 = assay: Growth inhibition of UACC62 cells; type: functional; conditions: Homo sapiens
[20] = Growth inhibition of AG6000 cells by SRB assay; type: functional, cell-based; conditions: Homo sapiens; method in brief: as §2
SK-MEL-2 = assay: Growth inhibition of SK-MEL-2 cells; type: functional; conditions: Homo sapiens
NCI-H522 = assay: Growth inhibition of NCI-H522 cells; type: functional; conditions: Homo sapiens
SW1573 [21] = assay: Ratio of growth inhibition of SW1573 cells by drug to 2'-2'-difluorodeoxycytidine; type: functional, Homo sapiens
HOP-62 = assay: Growth inhibition in HOP62 cells; type: functional; conditions: Homo sapiens
BT-549 = assay: Growth inhibition in BT549 cells; type: functional; conditions: Homo sapiens
SK-OV-3 = assay: Growth inhibition of SKOV3 cells; type: functional; conditions: Homo sapiens
SW1573 [22] = assay: Growth inhibition of SW1573 cells by SRB assay; type: functional, cell-based; conditions: Homo sapiens
Method in brief: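 SW1573 NSCLC cells grown in DMEM with 10% FCS and 20 mM HEPES at 37 °C, 5% CO2. Seeded at 5000 cells/well and exposed to a range of drug concentrations for 72 h, then SRB assay. OD read at 540 or 492 nm. Relative growth = (ODtreated − ODzero)/(ODcontrol − ODzero) × 100%, with ODzero taken at drug addition.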

HT-29 = assay: Growth inhibition in HT29 cells; type: functional; conditions: Homo sapiens
A2780 [23] = assay: Growth inhibition of A2780 cells by SRB assay in presence of dipyridamole; type: functional, cell-based; conditions: Homo sapiens; method in brief: as §1
CCRF-CEM [24] = assay: Growth inhibition of dCK deficient CEM cells by MTT assay; conditions: Homo sapiens
MDA-MB-231 = assay: Growth inhibition of MDA-MB-231 cells; type: functional; conditions: Homo sapiens
A2780 [25] = assay: Growth inhibition of A2780 cells by SRB assay; type: functional, cell-based; conditions: Homo sapiens; method in brief: as §2
MCF7 = assay: Growth inhibition of MCF7 cells; type: functional; conditions: Homo sapiens
NCI-H460 [26] = assay: Ratio of growth inhibition of H460 cells by drug to 2'-2'-difluorodeoxycytidine; type: functional, Homo sapiens
PC-3 = assay: Growth inhibition of PC3 cells; type: functional; conditions: Homo sapiens
[27] = Growth inhibition of H292 cells by SRB assay; type: functional, cell-based; conditions: Homo sapiens, NCI-H292; method in brief: as §2
OVCAR-3 = assay: Growth inhibition of OVCAR-3 cells; type: functional; conditions: Homo sapiens

In the case of `CN(CCCCCl)P(=O)(OCc1ccc([N+](=O)[O-])o1)OC[C@H]1O[C@@H](n2ccc(N)nc2=O)C(F)(F)[C@@H]1O` (some centres undefined), the “Ratio IC50” value [1] is reported as 2.8, the GI50 (SK-MEL-5) is reported as 3.2 µM and the IC50 (SW1573 [2]) is reported as greater than 0.5 µM. For the same compound, the GI50 (DU-145) was 0.19 µM, the IC50 (CCRF-CEM [3]) was 4 µM and the GI50 (MOLT-4) was 0.77 µM. The GI50 (EKVX) was 2.5 µM, the GI50 (NCI-H460 [4]) was 0.3 µM and the GI50 (MDA-MB-435) was 0.47 µM. It also gave a GI50 (LOX IMVI) of 0.76 µM, an IC50 (CCRF-CEM [5]) of 2 µM and a GI50 (HOP-92) of 0.15 µM. It also gave a GI50 (HCT-116) of 1.1 µM, an IC50 (A549 [6]) greater than 0.5 µM and a GI50 (NCI-H23) of 0.074 µM. The GI50 (ACHN) was 0.038 µM, the GI50 (IGROV-1) was 14 µM and the GI50 (786-0) was 0.062 µM. For the same compound, the GI50 (SW-620) was 38 µM, the IC50 (NCI-H460 [7]) was 0.077 µM and the IC50 (NCI-H460 [8]) was greater than 0.5 µM. For the same compound, the “Ratio IC50” value (A549 [9]) was 5.6, the GI50 (M14) was 0.054 µM and the GI50 (SF-268) was 0.26 µM. The IC50 [10] was 0.33 µM, the GI50 (NCI-H226) was 16 µM and the GI50 (TK-10) was 1.5 µM. For the same compound, the “Ratio IC50” value (A2780 [11]) was 5.3, the GI50 (NCI-H322M) was 3.5 µM and the GI50 (SNB-19) was 0.26 µM. For the same compound, the GI50 (HCT-15) was 54 µM, the GI50 (CAKI-1) was 0.22 µM and the GI50 (K562) was 13 µM. For the same compound, the IC50 [12] was 6 µM, the GI50 (OVCAR-5) was 1.9 µM and the GI50 (SN12C) was 0.49 µM. The GI50 (A498) was 5.8 µM, the “Ratio IC50” value (CCRF-CEM [13]) was 0.26 and the IC50 (CCRF-CEM [14]) was 17 µM. The GI50 (A549 [15]) was 0.73 µM, the GI50 (KM12) was 15 µM and the “Ratio IC50” value (CCRF-CEM [16]) was 15. It also gave a GI50 (COLO 205) of 7.5 µM, a GI50 (U-251) of 0.78 µM and a GI50 (SK-MEL-28) of 20 µM. The IC50 (A549 [17]) was 0.079 µM, the GI50 (SNB-75) was 13 µM and the GI50 (SF-295) was 0.88 µM. It also gave a GI50 [18] of 46 µM, a GI50 (UO-31) of 0.4 µM and a GI50 (SF-539) of 0.042 µM. For the same compound, the GI50 (UACC-257) was 17 µM, the “Ratio IC50” value [19] was 0.25 and the GI50 (OVCAR-8) was 0.11 µM. For the same compound, the GI50 (NCI/ADR-RES) was 0.23 µM, the GI50 (UACC-62) was 1.1 µM and the IC50 [20] was 5 µM. The GI50 (SK-MEL-2) was 80 µM, the GI50 (NCI-H522) was 15 µM and the “Ratio IC50” value (SW1573 [21]) was 5.8. For the same compound, the GI50 (HOP-62) was 0.5 µM, the GI50 (BT-549) was 1.6 µM and the GI50 (SK-OV-3) was 2.2 µM. For the same compound, the IC50 (SW1573 [22]) was 0.092 µM, the GI50 (HT-29) was 30 µM and the IC50 (A2780 [23]) was 0.4 µM. For the same compound, the IC50 (CCRF-CEM [24]) was 13 µM, the GI50 (MDA-MB-231) was 25 µM and the IC50 (A2780 [25]) was 0.008 µM. The GI50 (MCF7) was 0.45 µM, the “Ratio IC50” value (NCI-H460 [26]) was 7.7 and the GI50 (PC-3) was 1.8 µM. The IC50 [27] was 0.037 µM and the GI50 (OVCAR-3) was 3.2 µM.
